Source: PubChem BioAssay (several laboratories)
NR2E3 ag-1 – agonists of human NR2E3 nuclear receptor; 360,000 compounds, 0.35% hits; inhibition of corepressor binding, % at 3.98 µM; Q9Y5X4; CHO-S Gal4-NCOR/VP16-NR2E3 two-hybrid, luciferase;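 active = inhibition above the mean of all tested compounds plus 3 SD, cut at about 70% in these data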;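 note: 0% = DMSO with NR2E3 transfected cells and 100% = cells lacking NR2E3 construct; higher means lower luciferase signal from less NR2E3 corepressor binding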
GalR3 antagonist – blocks the human galanin receptor 3; 360,000 compounds, 0.44% hits; HEK293 GalR3-CNG cAMP membrane potential fluorescence; galR3 body fused to GalR1 C-terminus; O60755; inhibition, % at 3 µM;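 active = inhibition above the screen-wide average plus 3 SD, cut at about 13% in these data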;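 note: forskolin and galanin both at EC90 stimulate the cells; cAMP rise reported by CNG channel membrane potential dye signal; 0% = forskolin plus galanin with DMSO and 100% = forskolin alone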
Target sequence (O60755 1-299 limits assumed): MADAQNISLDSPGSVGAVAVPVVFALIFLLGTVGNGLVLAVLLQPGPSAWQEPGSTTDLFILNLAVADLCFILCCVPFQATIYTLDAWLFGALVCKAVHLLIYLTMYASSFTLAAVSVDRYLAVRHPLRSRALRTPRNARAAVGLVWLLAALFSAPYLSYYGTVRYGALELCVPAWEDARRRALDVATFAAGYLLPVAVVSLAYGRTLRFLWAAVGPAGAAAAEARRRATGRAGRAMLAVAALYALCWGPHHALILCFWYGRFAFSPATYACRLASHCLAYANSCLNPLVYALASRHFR
CHT block – inhibitors of human choline transporter CHT; B-score at 10 µM; 310,000 compounds, 0.86% hits; CHT-expressing cells, membrane potential dye, choline response; stronger effect = lower value; Q9GZV3;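 active = B-score over 3 SD under the library average, and starting fluorescence ratio not unusually high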;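 note: choline stimulus applied at its EC90 after an EC20 pre-addition; B-score computed on integrated fluorescence ratio after choline addition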
NR2E3 ag-2 – NR2E3 (human) agonism. Q9Y5X4. GST-NR2E3/biotin-RetCOR TR-FRET, 1536-well. inhibition of corepressor binding, % at 4.78 µM. 320,000 compounds, 0.12% hits;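 active = percent inhibition above the cutoff of mean plus 3 SD of all tested compounds, set per screening campaign, cut at about 20% in these data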;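 note: 0% = DMSO wells and 100% = biotin wells as full block of FRET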
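System: GST-tagged NR2E3 plus biotinylated RetCOR corepressor; Amount: 1.35 nM GST-tagged NR2E3 final; Dosing: single nominal compound dose of 4.8 µM; Schedule: 5 h incubation at 4 °C; Technique: TR-FRET with europium anti-GST and streptavidin-D2, 340 nm excitation; Controls: biotin wells as high control, 0.6% DMSO wells as low control.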
CHT PAM – human CHT allosteric activation | Q9GZV3 | CHT-expressing cells, membrane potential dye, choline EC20; stronger effect = higher value; LV-AA mutant CHT in HEK293 cells | B-score at 10 µM | 310,000 compounds, 0.49% hits;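 active = initial fluorescence not abnormally high and integrated response B-score, plate-corrected, over 3 SD above library mean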
COUP-TFII inh – blocks human COUP-TFII nuclear receptor | P24468 | HEK293T NGFI-A luciferase reporter, luminescence | inhibition, % at 8.6 µM | 370,000 compounds, 0.7% hits | AID 686940;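 active = inhibition above a per-plate cutoff, mean inhibition of test wells between control levels plus 3 SD, cut at about 38% in these data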;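 note: cells cotransfected with COUP-TFII expression vector driving the NGFI-A reporter; 0% = median of COUP-TF2 test wells and 100% = reporter-only cells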
VP16 Luc counter – counter-screen for COUP-TFII antagonists: inhibitors of VP16 | AID 687007 | shares compounds with COUP-TFII inh | 2,500 compounds, 25% hits | HEK293 Gal4-VP16 luciferase reporter, luminescence | inhibition, % at 8.5 µM; in the data active = inhibition above about 13%
NR2F2 inh conf – confirmation of human COUP-TFII (NR2F2) inhibitors. shares compounds with COUP-TFII inh. HEK293 NGFI-A luciferase reporter, luminescence. inhibition, % at 8.5 µM. 2,500 compounds, 45% hits;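 active = mean inhibition over three repeats above a set limit taken from the earlier primary screen, cut at about 38% in these data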;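 note: 100% = cells given the luciferase reporter alone without the COUP-TF2 vector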
Starred values were filed as active, the others as inactive. Shown are actives, neighbours in structure and some others; about 2.3% of the full set was active somewhere.

Screening COc1cc(CC(=O)OCC(=O)Nc2sccc2C(N)=O)cc(OC)c1OC returned NR2E3 ag-1 -10.0, GalR3 antagonist -8.7, CHT block inactive, NR2E3 ag-2 -0.5, CHT PAM inactive, COUP-TFII inh 42.8*, VP16 Luc counter -13.6 and NR2F2 inh conf 3.1.
For Cc1ccccc1OCCn1cc(C(=S)N2CCN(C)CC2)c2ccccc21 the results were NR2E3 ag-1 -15.9, GalR3 antagonist -4.4, CHT block inactive, NR2E3 ag-2 0.0, CHT PAM inactive and COUP-TFII inh -4.0.
Screening CCNS(=O)(=O)c1c(C)cc(N2CCCC2=O)cc1C returned NR2E3 ag-1 15.2, GalR3 antagonist -5.8, CHT block inactive, NR2E3 ag-2 -2.7, CHT PAM inactive and COUP-TFII inh 12.7.
For CCC(CO)[n+]1c(C)cc(/C=C2\Sc3ccccc3N2Cc2ccccc2)cc1C (stereo not given) the results were NR2E3 ag-1 11.0, GalR3 antagonist 9.9, CHT block inactive, NR2E3 ag-2 -0.8, CHT PAM inactive, COUP-TFII inh 85.1*, VP16 Luc counter 22.2* and NR2F2 inh conf 87.0*.
CN(C)[C@H]1CCN(c2cccc3c2S(=O)(=O)N(C2CC2)CCCO3)C1 was read as COUP-TFII inh -4.2.
`Cc1cc(/C=C2\SC(=O)N(C)C2=O)c(C)n1-c1ccc(O)cc1` gave NR2E3 ag-1 -9.5, GalR3 antagonist -9.7, CHT block inactive, NR2E3 ag-2 -1.9, CHT PAM inactive, COUP-TFII inh 50.3*, VP16 Luc counter -78.0 and NR2F2 inh conf 23.1.
For O[C@H](COc1cc(F)cc(F)c1)CN1CCC(C(O)(c2ccccc2)c2ccccc2)CC1 the results were COUP-TFII inh -4.3.
For CCOC(=O)Cc1nn(Cc2nc(-c3ccc(C#N)cc3)cs2)c(=O)c2ccccc12 the results were NR2E3 ag-1 14.1, GalR3 antagonist -0.3, CHT block inactive, NR2E3 ag-2 4.6, CHT PAM inactive, COUP-TFII inh 39.4*, VP16 Luc counter 16.8* and NR2F2 inh conf 16.7.
Screening Cc1ccc(NC(=O)c2cc(S(=O)(=O)NCCC3=CCCCC3)ccc2F)cc1 returned NR2E3 ag-1 10.1, GalR3 antagonist -6.6, CHT block inactive, NR2E3 ag-2 -2.3, CHT PAM inactive, COUP-TFII inh 60.8*, VP16 Luc counter 2.9 and NR2F2 inh conf 33.4.
`FC(F)(F)c1ccccc1NC(=S)OCCN1CCCC12CCC(c1ccccc1)CC2` (stereo not given) gave COUP-TFII inh 24.5.
O=C(Nc1nc2ncccn2c1-c1ccccc1)C1CC1 was read as COUP-TFII inh -0.8.
Screening CCCCN1CC(=O)N2[C@H](C[C@@]3(n4ccc5ccccc54)c4ccccc4N(S(=O)(=O)c4ccccc4)[C@@H]23)C1=O returned COUP-TFII inh 16.5.
CC(C)(C)c1ccc(C(=O)N2CCCCCC2=O)cc1 was read as NR2E3 ag-1 45.2, GalR3 antagonist -1.6, CHT block inactive, NR2E3 ag-2 0.5, CHT PAM inactive, COUP-TFII inh 85.8*, VP16 Luc counter 80.6* and NR2F2 inh conf 76.4*.
For Nc1cc(=O)[nH]c(SC/C=C/c2ccccc2)n1 the results were NR2E3 ag-1 12.2, GalR3 antagonist -0.4, CHT block inactive, NR2E3 ag-2 -3.1, CHT PAM inactive and COUP-TFII inh -16.0.
`Cc1cccc(N2CC(C(=O)Nc3cccc(S(=O)(=O)N4CCCCC4)c3)CC2=O)c1C` (stereo not given) gave NR2E3 ag-1 5.2, GalR3 antagonist -6.1, NR2E3 ag-2 1.2, COUP-TFII inh 47.0*, VP16 Luc counter 2.9 and NR2F2 inh conf 14.3.
Screening Cc1nn(-c2ccccc2)c2sc(C(=O)NC3CCCCCCC3)cc12 returned COUP-TFII inh -10.4.
`CCC(C)NC(=O)CSc1nnc(-c2cc(OC)c(OC)c(OC)c2)o1` (stereo not given) gave COUP-TFII inh -21.4.
CC1=C2NC(N)=[N+](Cc3ccc4c(c3)OCO4)CC2NOC1 (stereo not given) was read as COUP-TFII inh -21.8.
Cc1nn(C)c(C)c1CNC(=O)c1nn2c(c1Cl)NC(c1cccs1)CC2C(F)(F)F (stereo not given) was read as NR2E3 ag-1 -7.0, GalR3 antagonist -4.2, CHT block inactive, NR2E3 ag-2 1.1, CHT PAM inactive, COUP-TFII inh 40.1*, VP16 Luc counter -5.3 and NR2F2 inh conf 11.3.
`O=C(CSc1nnc(Cc2ccccc2)o1)Nc1ccccc1` gave NR2E3 ag-1 -14.1, GalR3 antagonist -1.5, CHT block inactive, NR2E3 ag-2 -4.6, CHT PAM inactive and COUP-TFII inh 13.6.
CN(C)c1ccc(C=C2SC(=S)N(Cc3ccco3)C2=O)cc1 was read as NR2E3 ag-1 -11.8, GalR3 antagonist -4.7, COUP-TFII inh 39.5*, VP16 Luc counter -18.4 and NR2F2 inh conf -1.5.
Screening C#CCNC(=O)C[C@H]1C[C@@]2(C(=O)OC)C(=C[C@H](COCc3ccccc3)O[C@@H]2C)N(Cc2cccc3ccccc23)C1=O returned COUP-TFII inh -1.4.
For Cc1ccc(S(=O)(=O)N(C)c2ccc(OCC(=O)Nc3nc4ccccc4s3)cc2)cc1 the results were NR2E3 ag-1 -23.1, GalR3 antagonist -8.4, CHT block inactive, NR2E3 ag-2 0.8, CHT PAM inactive, COUP-TFII inh 38.5*, VP16 Luc counter 4.9 and NR2F2 inh conf 27.5.
`COc1ccc(CNC(=O)c2sc(=O)n(Cc3ccc(S(=O)(=O)N(C)C)cc3)c2C)cc1` gave NR2E3 ag-1 30.7, GalR3 antagonist -1.7, COUP-TFII inh 44.6*, VP16 Luc counter 7.7 and NR2F2 inh conf 16.2.
Screening C[C@H](NS(=O)(=O)c1ccc([N+](=O)[O-])cc1)C(=O)NCCNC(=O)[C@@H](C)NS(=O)(=O)c1ccc([N+](=O)[O-])cc1 returned COUP-TFII inh -2.0.
CC1(C(=O)NCc2cccnc2)Cc2c(-c3cccc(C(F)(F)F)c3)ccnc2O1 (stereo not given) was read as NR2E3 ag-1 -14.4, GalR3 antagonist -2.9, COUP-TFII inh 38.6*, VP16 Luc counter -7.8 and NR2F2 inh conf 6.7.
